Assay results reported in ChEMBL document CHEMBL1165943, “Design and synthesis of new anticancer pyrimidines with multiple-kinase inhibitory effect” (Bioorg Med Chem, 2010).

Tests used:
Assay type in all cases: functional
K562 = test: Cytotoxicity against human K562 cells assessed as cell growth at 10 uM; conditions: Homo sapiens, K562; read-out: Activity
Summary of the method: (§1)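 Single-dose screen at 10 μM across the 60-cell-line panel. Cells grown in RPMI 1640 with 5% FBS and 2 mM L-glutamine, seeded at 5,000–40,000 cells/well according to doubling time, and treated 24 h later. Exposure lasted 48 h at 37 °C, 5% CO₂. Adherent cells were fixed with cold TCA, suspension cells were fixed settled, and both were stained with SRB and read at 515 nm. Growth % was recorded, with inhibition % = 100 − growth %.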

EKVX = test: Cytotoxicity against human EKVX cells assessed as cell growth at 10 uM; conditions: Homo sapiens, EKVX; read-out: Activity
Summary of the method: (§2)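 Single-concentration screen at 10 μM across the 60-cell-line panel (nine tissue types); growth percentage recorded per cell line, with inhibition taken as 100 minus growth percentage.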

HOP-62 = test: Cytotoxicity against human HOP62 cells assessed as cell growth at 10 uM; conditions: Homo sapiens, HOP-62; read-out: Activity; summary of the method: as §2
NCI-H226 = test: Cytotoxicity against human NCI-H226 cells assessed as cell growth at 10 uM; conditions: Homo sapiens, NCI-H226; read-out: Activity; summary of the method: as §1
NCI-H23 = test: Cytotoxicity against human NCI-H23 cells assessed as cell growth at 10 uM; conditions: Homo sapiens, NCI-H23; read-out: Activity; summary of the method: as §1
NCI-H322M = test: Cytotoxicity against human NCI-H322M cells assessed as cell growth at 10 uM; conditions: Homo sapiens, NCI-H322M; read-out: Activity; summary of the method: as §1
NCI-H460 = test: Cytotoxicity against human NCI-H460 cells assessed as cell growth at 10 uM; conditions: Homo sapiens, NCI-H460; read-out: Activity; summary of the method: as §1
COLO 205 = test: Cytotoxicity against human COLO205 cells assessed as cell growth at 10 uM; conditions: Homo sapiens, COLO 205; read-out: Activity; summary of the method: as §2
HCC 2998 = test: Cytotoxicity against human HCC2998 cells assessed as cell growth at 10 uM; conditions: Homo sapiens, HCC 2998; read-out: Activity; summary of the method: as §2
HCT-116 = test: Cytotoxicity against human HCT116 cells assessed as cell growth at 10 uM; conditions: Homo sapiens, HCT-116; read-out: Activity; summary of the method: as §2
HCT-15 = test: Cytotoxicity against human HCT15 cells assessed as cell growth at 10 uM; conditions: Homo sapiens, HCT-15; read-out: Activity; summary of the method: as §2
HT-29 = test: Cytotoxicity against human HT-29 cells assessed as cell growth at 10 uM; conditions: Homo sapiens, HT-29; read-out: Activity; summary of the method: as §2
KM12 = test: Cytotoxicity against human KM12 cells assessed as cell growth at 10 uM; conditions: Homo sapiens, KM12; read-out: Activity; summary of the method: as §1
SW-620 = test: Cytotoxicity against human SW620 cells assessed as cell growth at 10 uM; conditions: Homo sapiens, SW-620; read-out: Activity; summary of the method: as §1
SF-268 = test: Cytotoxicity against human SF268 cells assessed as cell growth at 10 uM; conditions: Homo sapiens, SF-268; read-out: Activity; summary of the method: as §1
Malme-3M = test: Cytotoxicity against human MALME-3M cells assessed as cell growth at 10 uM; conditions: Homo sapiens, Malme-3M; read-out: Activity; summary of the method: as §1
SK-MEL-2 = test: Cytotoxicity against human SK-MEL-2 cells assessed as cell growth at 10 uM; conditions: Homo sapiens, SK-MEL-2; read-out: Activity; summary of the method: as §1
SK-MEL-5 = test: Cytotoxicity against human SK-MEL-5 cells assessed as cell growth at 10 uM; conditions: Homo sapiens, SK-MEL-5; read-out: Activity; summary of the method: as §1
UACC-257 = test: Cytotoxicity against human UACC257 cells assessed as cell growth at 10 uM; conditions: Homo sapiens, UACC-257; read-out: Activity; summary of the method: as §1
UACC-62 = test: Cytotoxicity against human UACC62 cells assessed as cell growth at 10 uM; conditions: Homo sapiens, UACC-62; read-out: Activity; summary of the method: as §1
IGROV-1 = test: Cytotoxicity against human IGROV1 cells assessed as cell growth at 10 uM; conditions: Homo sapiens, IGROV-1; read-out: Activity; summary of the method: as §1
OVCAR-3 = test: Cytotoxicity against human OVCAR-3 cells assessed as cell growth at 10 uM; conditions: Homo sapiens, OVCAR-3; read-out: Activity; summary of the method: as §1
OVCAR-4 = test: Cytotoxicity against human OVCAR4 cells assessed as cell growth at 10 uM; conditions: Homo sapiens, OVCAR-4; read-out: Activity; summary of the method: as §1
OVCAR-5 = test: Cytotoxicity against human OVCAR5 cells assessed as cell growth at 10 uM; conditions: Homo sapiens, OVCAR-5; read-out: Activity; summary of the method: as §1
OVCAR-8 = test: Cytotoxicity against human OVCAR8 cells assessed as cell growth at 10 uM; conditions: Homo sapiens, OVCAR-8; read-out: Activity; summary of the method: as §1
NCI/ADR-RES = test: Cytotoxicity against human NCI/ADR-RES cells assessed as cell growth at 10 uM; conditions: Homo sapiens, NCI/ADR-RES; read-out: Activity; summary of the method: as §1
SK-OV-3 = test: Cytotoxicity against human SKOV3 cells assessed as cell growth at 10 uM; conditions: Homo sapiens, SK-OV-3; read-out: Activity; summary of the method: as §1
786-0 = test: Cytotoxicity against human 786-0 cells assessed as cell growth at 10 uM; conditions: Homo sapiens, 786-0; read-out: Activity; summary of the method: as §2
A498 = test: Cytotoxicity against human A498 cells assessed as cell growth at 10 uM; conditions: Homo sapiens, A498; read-out: Activity; summary of the method: as §2
TK-10 = test: Cytotoxicity against human TK10 cells assessed as cell growth at 10 uM; conditions: Homo sapiens, TK-10; read-out: Activity; summary of the method: as §1
UO-31 = test: Cytotoxicity against human UO31 cells assessed as cell growth at 10 uM; conditions: Homo sapiens, UO-31; read-out: Activity; summary of the method: as §1
PC-3 = test: Cytotoxicity against human PC3 cells assessed as cell growth at 10 uM; conditions: Homo sapiens, PC-3; read-out: Activity; summary of the method: as §1
MCF7 = test: Cytotoxicity against human MCF7 cells assessed as cell growth at 10 uM; conditions: Homo sapiens, MCF7; read-out: Activity; summary of the method: as §1
MDA-MB-231 = test: Cytotoxicity against human MDA-MB-231 cells assessed as cell growth at 10 uM; conditions: Homo sapiens, MDA-MB-231; read-out: Activity; summary of the method: as §1
BT-549 = test: Cytotoxicity against human BT549 cells assessed as cell growth at 10 uM; conditions: Homo sapiens, BT-549; read-out: Activity; summary of the method: as §2
T47D = test: Cytotoxicity against human T47D cells assessed as cell growth at 10 uM; conditions: Homo sapiens, T47D; read-out: Activity; summary of the method: as §1
MDA-MB-468 = test: Cytotoxicity against human MDA-MB-468 cells assessed as cell growth at 10 uM; conditions: Homo sapiens, MDA-MB-468; read-out: Activity; summary of the method: as §1
[1] = Growth inhibition of human NCI60 cells at 10 uM after 48 hrs by sulforhodamine B assay relative to control; conditions: Homo sapiens, NCI60, 48 h; read-out: GI
Summary of the method: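 Single 10 µM dose across the 60-line panel for 48 h, with the same culture, TCA fixation and SRB 515 nm read-out. Inhibition % = 100 − growth %, given as the mean over the 60 cell lines.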

SMILES | growth at 10 µM (K562) [%] | growth at 10 µM (EKVX) [%] | growth at 10 µM (HOP-62) [%] | growth at 10 µM (NCI-H226) [%] | growth at 10 µM (NCI-H23) [%] | growth at 10 µM (NCI-H322M) [%] | growth at 10 µM (NCI-H460) [%] | growth at 10 µM (COLO 205) [%] | growth at 10 µM (HCC 2998) [%] | growth at 10 µM (HCT-116) [%] | growth at 10 µM (HCT-15) [%] | growth at 10 µM (HT-29) [%] | growth at 10 µM (KM12) [%] | growth at 10 µM (SW-620) [%] | growth at 10 µM (SF-268) [%] | growth at 10 µM (Malme-3M) [%] | growth at 10 µM (SK-MEL-2) [%] | growth at 10 µM (SK-MEL-5) [%] | growth at 10 µM (UACC-257) [%] | growth at 10 µM (UACC-62) [%] | also measured
c1ccc(-c2ccc(-c3ccnc(Nc4ccc(N(c5ccccc5)c5ccccc5)cc4)n3)cn2)cc1 | 94.9 | 103 | 122 | 115 | 145 | 88.5 | 84.4 | 116 | 112 | 40.6 | 102 | 89.5 | 97 | 78.3 | 90 | 65.2 | 102 | 118 | 106 | 96.9 | growth at 10 µM (IGROV-1): 67.2%; growth at 10 µM (OVCAR-3): 125%; growth at 10 µM (OVCAR-4): 93.4%; growth at 10 µM (OVCAR-5): 106%; growth at 10 µM (OVCAR-8): 79.5%; growth at 10 µM (NCI/ADR-RES): 125%; growth at 10 µM (SK-OV-3): 119%; growth at 10 µM (786-0): 71.5%; growth at 10 µM (A498): 96.2%; growth at 10 µM (TK-10): 113%; growth at 10 µM (UO-31): 72.4%; growth at 10 µM (PC-3): 87.1%; growth at 10 µM (MCF7): 96.6%; growth at 10 µM (MDA-MB-231): 123%; growth at 10 µM (BT-549): 102%; growth at 10 µM (T47D): 111%; growth at 10 µM (MDA-MB-468): 105%; inhibition of growth at 10 µM [1]: 0.97%
CC(=O)c1ccccc1-c1ccc(-c2ccnc(NC(=O)Nc3cc(N4CCOCC4)cc(C(F)(F)F)c3)n2)cn1 | 83.3 | 88.2 | 7.86 | 39.4 | 58.5 | 90.1 | 87.4 | 85.7 | 106 | 63 | 84.2 | 33.1 | 90.4 | 90.5 | 63.9 | 24.8 | 60.8 | 43.2 | 65.1 | 76 | growth at 10 µM (IGROV-1): 70.8%; growth at 10 µM (OVCAR-3): 123%; growth at 10 µM (OVCAR-4): 27.5%; growth at 10 µM (OVCAR-5): 102%; growth at 10 µM (OVCAR-8): 43%; growth at 10 µM (NCI/ADR-RES): 58.1%; growth at 10 µM (SK-OV-3): 71.5%; growth at 10 µM (786-0): 47.3%; growth at 10 µM (A498): 107%; growth at 10 µM (TK-10): 47.8%; growth at 10 µM (UO-31): 92.1%; growth at 10 µM (PC-3): 71.3%; growth at 10 µM (MCF7): 75%; growth at 10 µM (MDA-MB-231): 30.1%; growth at 10 µM (BT-549): 51.7%; growth at 10 µM (T47D): 79.8%; growth at 10 µM (MDA-MB-468): 82.1%; inhibition of growth at 10 µM [1]: 38.4%
